Measurements: publication PMC3771329 (Journal of the American Chemical Society, 2013)

What was measured:
furin = furin (Homo sapiens, UniProt P09958); assay: Fluorescence spectrometry of probes incubated with and without furin; format: biochemical; conditions: 2 μM probe, furin (100 pmol·U−1) buffer (100 mM HEPES, 1 mM CaCl2, pH 7.5) with 1 mM TCEP, 3 h, 37 °C; n=3
[1] = system: MDA-MB-231 (furin-overexpressing) subcutaneous tumors; assay: Furin-like activity photoacoustic imaging in mice, MDA-MB-231 tumors; format: in vivo; conditions: 25 nmol by tail vein; imaged every 15 min up to 60 min; n=4
Summary of the method: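 Female nude (Nu/Nu) mice carried subcutaneous upper-thigh xenografts from 10 million MDA-MB-231 or LoVo cells, grown 3–4 weeks. Mice were under 2% isoflurane in oxygen with a tail-vein catheter. Tumors got an 11-min pre-scan at 740 nm. Test compound (25 nmol, diluted from DMSO stock into 150 μL sterile PBS) was given i.v. PA scans ran every 15 min for 1 h: 120 views, 100 pulses/view, 250 μm voxels, 3D back-projection reconstruction. Signal normalized to t=0; n=4/group, SD; two-sided paired t test.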

[2] = format: physicochemical; conditions: after incubation with furin, buffer pH 7.5 with TCEP, 37 °C, 3 h

furin, sequence (P09958 108-595 limits assumed): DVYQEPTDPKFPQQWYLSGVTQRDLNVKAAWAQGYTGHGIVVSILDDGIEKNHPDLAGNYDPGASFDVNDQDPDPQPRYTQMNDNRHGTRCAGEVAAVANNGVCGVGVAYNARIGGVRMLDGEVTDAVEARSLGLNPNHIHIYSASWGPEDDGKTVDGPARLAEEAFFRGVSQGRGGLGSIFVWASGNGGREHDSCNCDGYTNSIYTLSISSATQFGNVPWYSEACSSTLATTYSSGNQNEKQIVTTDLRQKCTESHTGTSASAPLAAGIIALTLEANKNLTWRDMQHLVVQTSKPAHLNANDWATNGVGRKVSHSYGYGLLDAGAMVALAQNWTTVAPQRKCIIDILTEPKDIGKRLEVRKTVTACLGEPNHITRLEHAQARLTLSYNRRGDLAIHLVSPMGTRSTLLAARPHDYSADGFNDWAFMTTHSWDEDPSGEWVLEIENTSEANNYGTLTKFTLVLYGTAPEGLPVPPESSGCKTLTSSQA

Substance	drop in fluorescence, incubated with furin relative to no furin added (furin)	PA signal in MDA-MB-231 tumors after probe injection [1]	precipitation / water solubility of the oligomers formed with furin [2]
Ac-RRRVC(SEt)K(Atto740)-CABT [ESOR-PA02]	no significant decrease	very low levels of PA signal	–
Ac-RVRRC(SEt)K(Atto740)-CABT [ESOR-PA01]	6 fold	–	no precipitate was formed
